Assay results from ChEMBL document CHEMBL3864129, “Polybrominated Diphenyl Ethers: Structure Determination and Trends in Antibacterial Activity” (J Nat Prod, 2016).
Values after ≈ are worked out from the molar mass of the structure shown.

What was measured:
Enterococcus faecium [1] = experiment: Antimicrobial activity against Enterococcus […] ATCC 51299 by CLSI M07-A9 method; format: functional
How it was run: (§1)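 Laboratory strains tested following CLSI guidelines. Each compound was run in duplicate in at least two independent experiments, and the MIC was recorded.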

Escherichia coli = experiment: Antimicrobial activity against Escherichia coli ATCC 25922 by CLSI M07-A9 method; format: functional; how it was run: as §1
Staphylococcus aureus [2] = experiment: Antimicrobial activity against Staphylococcus aureus ATCC 43300 by CLSI M07-A9 method; format: functional; how it was run: as §1
Enterococcus faecium [3] = experiment: Antimicrobial activity against Enterococcus […] ATCC 29212 by CLSI M07-A9 method; format: functional; how it was run: as §1
Staphylococcus aureus [4] = experiment: Antimicrobial activity against Staphylococcus aureus ATCC 29213 by CLSI M07-A9 method; format: functional; how it was run: as §1
[5] = Cytotoxicity against African green monkey BSC1 cells assessed as decrease in cell viability after 24 hrs by MTT assay; format: toxicity, cell-based, Chlorocebus aethiops, BSC-1; settings: for IC50: bsc-1; for IC50 at 24 h: African green monkey (Chlorocebus aethiops), BSC1 cells
[6] = Cytotoxicity against human HCT116 cells assessed as decrease in cell viability after 24 hrs by MTT assay; format: toxicity, cell-based, HCT-116
Pseudomonas aeruginosa = experiment: Antimicrobial activity against Pseudomonas aeruginosa ATCC 27853 by CLSI M07-A9 method; format: functional; how it was run: as §1
Candida albicans = experiment: Antimicrobial activity against Candida albicans ATCC 28517 by CLSI M07-A9 method; format: functional; how it was run: as §1

Row | Molecule | MIC (Enterococcus faecium [1]) | Activity (Escherichia coli) | MIC (Staphylococcus aureus [2]) | MIC (Enterococcus faecium [3]) | MIC (Staphylococcus aureus [4]) | IC50 [5] | MNTC at 24 h [6] | MIC (Pseudomonas aeruginosa) | MIC (Escherichia coli) | MIC (Candida albicans) | IC50 at 24 h [5]
1 | Oc1ccccc1Oc1ccccc1O | > 50 µg/mL | Non-Toxic | 50 µg/mL (≈ 247 µM) | > 50 µg/mL | 50 µg/mL (≈ 247 µM) |  |  |  |  |  | 
2 | Oc1c(Br)cc(Br)cc1Oc1c(O)c(Br)c(Br)c(Br)c1Br | 0.39 µg/mL (≈ 0.577 µM) |  | 0.16 µg/mL (≈ 0.237 µM) | 0.78 µg/mL (≈ 1.15 µM) | 0.39 µg/mL (≈ 0.577 µM) | > 50 µg/mL | 50 µg/mL |  |  |  | 
3 | GENTAMICIN |  |  |  |  |  |  |  | 1 µg/mL |  |  | 
4 | Oc1c(Br)c(Br)c(Br)c(Br)c1Oc1ccc(Br)cc1Br | 33 µg/mL (≈ 50 µM) |  | 0.8 µg/mL (≈ 1.21 µM) | 33 µg/mL (≈ 50 µM) | 1.6 µg/mL (≈ 2.43 µM) | 29 µg/mL (≈ 44 µM) |  |  | > 100 µg/mL |  | 
5 | Oc1c(Br)cc(Br)cc1Oc1ccc(Br)cc1Br | 0.8 µg/mL (≈ 1.59 µM) |  | 0.19 µg/mL (≈ 0.379 µM) | 0.8 µg/mL (≈ 1.59 µM) | 0.78 µg/mL (≈ 1.55 µM) | 32 µg/mL (≈ 63.8 µM) |  |  | > 100 µg/mL |  | 
6 | Oc1c(Br)cc(Br)cc1Oc1c(O)c(Br)cc(Br)c1Br | 3.1 µg/mL (≈ 5.2 µM) |  | 0.31 µg/mL (≈ 0.52 µM) | 3.1 µg/mL (≈ 5.2 µM) | 1.6 µg/mL (≈ 2.68 µM) | > 50 µg/mL | 50 µg/mL | > 50 µg/mL | 100 µg/mL (≈ 168 µM) | > 50 µg/mL | 
7 | Oc1cc(Br)cc(Br)c1O | 25 µg/mL (≈ 93.3 µM) |  | > 50 µg/mL | 12.5 µg/mL (≈ 46.7 µM) | 100 µg/mL (≈ 373 µM) | > 50 µg/mL | 50 µg/mL | > 50 µg/mL | > 100 µg/mL | > 50 µg/mL | 
8 | Oc1cc(Br)c(Br)c(Br)c1Oc1cc(Br)cc(Br)c1O | 0.39 µg/mL (≈ 0.654 µM) |  | 0.078 µg/mL (≈ 0.131 µM) | 0.39 µg/mL (≈ 0.654 µM) | 0.31 µg/mL (≈ 0.52 µM) | > 50 µg/mL | 50 µg/mL |  | 25 µg/mL (≈ 41.9 µM) | > 50 µg/mL | 
9 | Oc1c(Br)cc(Br)cc1Oc1cc(Br)c(Br)c(Br)c1O | 0.78 µg/mL (≈ 1.31 µM) |  | 0.16 µg/mL (≈ 0.268 µM) | 1.6 µg/mL (≈ 2.68 µM) | 0.31 µg/mL (≈ 0.52 µM) | > 50 µg/mL | 50 µg/mL |  |  | > 50 µg/mL | 
10 | COc1c(Br)c(Br)c(O)c(Oc2cc(Br)cc(Br)c2O)c1Br | 1.56 µg/mL (≈ 2.49 µM) |  | 0.39 µg/mL (≈ 0.622 µM) | 3.1 µg/mL (≈ 4.95 µM) | 0.78 µg/mL (≈ 1.24 µM) | > 50 µg/mL | 50 µg/mL | > 50 µg/mL | > 50 µg/mL | > 50 µg/mL | 
11 | Oc1c(Br)cc(Br)cc1Oc1c(Br)cc(Br)c(Br)c1O | 0.78 µg/mL (≈ 1.31 µM) |  | 0.16 µg/mL (≈ 0.268 µM) | 1.6 µg/mL (≈ 2.68 µM) | 0.78 µg/mL (≈ 1.31 µM) | > 50 µg/mL | 50 µg/mL | > 50 µg/mL |  | > 50 µg/mL | 
12 | Oc1cc(Br)cc(Br)c1Oc1cc(Br)cc(Br)c1O | 1.6 µg/mL (≈ 3.09 µM) |  | 1.25 µg/mL (≈ 2.41 µM) | 3.1 µg/mL (≈ 5.99 µM) | 1.6 µg/mL (≈ 3.09 µM) | > 50 µg/mL | 50 µg/mL | > 50 µg/mL |  | > 50 µg/mL | 
13 | COc1c(Br)cc(Br)cc1Oc1c(Br)cc(Br)c(Br)c1OC |  |  | > 50 µg/mL |  | > 50 µg/mL | > 50 µg/mL | 50 µg/mL | > 50 µg/mL | > 50 µg/mL | > 50 µg/mL | 
14 | COc1c(Br)cc(Br)cc1Oc1cc(Br)c(Br)c(Br)c1OC | > 50 µg/mL |  | > 50 µg/mL | > 50 µg/mL | > 50 µg/mL |  | 50 µg/mL | > 50 µg/mL | > 50 µg/mL | > 50 µg/mL | > 50 µg/mL
15 | COc1c(Br)cc(Br)cc1Oc1c(Br)c(OC)c(Br)c(Br)c1OC | 13 µg/mL (≈ 19.9 µM) |  | 3.1 µg/mL (≈ 4.73 µM) | 13 µg/mL (≈ 19.9 µM) | 3.1 µg/mL (≈ 4.73 µM) | > 50 µg/mL | 50 µg/mL | > 50 µg/mL | > 50 µg/mL | > 50 µg/mL | 
16 | C[C@@H]1[C@H](O)[C@@H](C)/C=C/C=C/C=C/C=C/C=C/C=C/C=C/[C@H](O[C@@H]2O[C@H](C)[C@@H](O)[C@H](N)[C@@H]2O)C[C@@H]2O[C@](O)(C[C@@H](O)C[C@@H](O)[C@H](O)CC[C@@H](O)C[C@@H](O)CC(=O)O[C@H]1C)C[C@H](O)[C@H]2C(=O)O [AMPHOTERICIN B] |  |  |  |  |  |  |  |  |  | < 7.8 µg/mL | 
17 | COc1c(Br)cc(Br)cc1Oc1ccc(Br)cc1Br | 11 µg/mL (≈ 21.3 µM) |  | 0.4 µg/mL (≈ 0.775 µM) | 11 µg/mL (≈ 21.3 µM) | 3.7 µg/mL (≈ 7.17 µM) | 35 µg/mL (≈ 67.9 µM) |  |  | > 100 µg/mL |  | 
18 | COc1c(Br)cc(Br)cc1Oc1c(Br)c(Br)cc(Br)c1OC | > 50 µg/mL |  | > 50 µg/mL | 50 µg/mL (≈ 80 µM) | > 50 µg/mL |  | 50 µg/mL | > 50 µg/mL | > 50 µg/mL | > 50 µg/mL | > 50 µg/mL
19 | Cc1onc(-c2ccccc2)c1C(=O)N[C@@H]1C(=O)N2[C@@H]1SC(C)(C)[C@@H]2C(=O)O [OXACILLIN] | 32 µg/mL (≈ 79.7 µM) |  | > 32 µg/mL |  | 0.13 µg/mL (≈ 0.324 µM) |  |  |  |  |  | 
20 | COc1cc(Br)c(Br)c(Br)c1Oc1cc(Br)cc(Br)c1OC | > 50 µg/mL |  | > 50 µg/mL | > 50 µg/mL | > 50 µg/mL | > 50 µg/mL | 50 µg/mL | > 50 µg/mL | > 50 µg/mL | > 50 µg/mL | 
21 | Oc1c(Oc2ccc(Br)cc2Br)cc(Br)c(Br)c1Br | 1.2 µg/mL (≈ 2.07 µM) |  | 0.4 µg/mL (≈ 0.689 µM) | 1.2 µg/mL (≈ 2.07 µM) | 3.7 µg/mL (≈ 6.37 µM) | 15 µg/mL (≈ 25.8 µM) |  |  | > 100 µg/mL |  | 
22 | Oc1cc(Br)c(Br)cc1Oc1ccc(Br)cc1Br | 0.4 µg/mL (≈ 0.797 µM) |  | 0.015 µg/mL (≈ 0.0299 µM) | 0.4 µg/mL (≈ 0.797 µM) | 0.14 µg/mL (≈ 0.279 µM) | 8.8 µg/mL (≈ 17.5 µM) |  |  | 12.5 µg/mL (≈ 24.9 µM) |  | 
23 | Oc1cc(Br)cc(Br)c1Oc1ccc(Br)cc1Br | 1.2 µg/mL (≈ 2.39 µM) |  | 0.08 µg/mL (≈ 0.159 µM) | 1.2 µg/mL (≈ 2.39 µM) | 0.042 µg/mL (≈ 0.0837 µM) | 7 µg/mL (≈ 13.9 µM) |  | > 50 µg/mL | 3.1 µg/mL (≈ 6.18 µM) | > 50 µg/mL | 
